The values that follow come from ChEMBL document CHEMBL4513216, “Probing the Open Global Health Chemical Diversity Library for Multistage-Active Starting Points for Next-Generation Antimalarials” (ACS Infect Dis, 2020).

This data set in a line: Toxicity liver stage against HepG2, at 10uM. In kind it is cell-based. The arrangement: test concentration 10 uM, cell line HepG2-A16-CD81EGFP. The settings on record: human, HepG2-A16-CD81EGFP cells; read-out: INHIBITION
In short, it runs like this: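 Uninfected HepG2-A16-CD81EGFP cells, 3 × 10^3 per well, 1536-well, plated on prespotted compound at 10 μM final, parasite-free screening media added to match infected plates; puromycin 10 μM positive, DMSO 0.5% negative; run in parallel with 48 h PbLuc assay at 37 °C, 5% CO2; viability by CellTiter-Glo luminescence, normalized to controls.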
With `Cn1cnc(-c2cc(C(=O)N3CCOCC3)c3ccccn23)c1`, the cytotoxicity at 10 µM came out at 4.79%. As for `OC1(CN2CCCC2)COCCN(c2ncnc3[nH]ccc23)C1` (centres undefined), the figure is 10.7%.

On to `CCOc1ccc(C(=O)CCC(=O)N(C)Cc2cnccn2)cc1C`, for which the cytotoxicity at 10 µM was 1.39%.

In the case of `CC(C)OCc1ncn2c1CN(Cc1cccs1)CCC2`, the cytotoxicity at 10 µM was determined as 8.44%. In the case of `CN(C)c1ccc(C(=O)N(CCO)CC2CC2)c(F)c1` it was 5.25%; in that of `CN(C)Cc1cc(=O)n2c(n1)CN(CC1CC1)CCC2`, 5.71%; in that of `CCc1cn[nH]c1C1CCN(c2cc(C)c3ccc(OC)cc3n2)CC1`, 18.7%.

`Cc1cc(S(=O)(=O)NCC(C)(O)CN(C)C)c(F)cc1F` (centres undefined): the cytotoxicity at 10 µM amounted to 10%.

With `CC(C)Nc1nc2c(cc1C(=O)N(C)C)CCNCC2`, the cytotoxicity at 10 µM is -4.99%. In the case of `Cc1cnc(CN2CCOC(CNc3cccnn3)C2)cn1` (centres undefined) it was -5.15%; in that of `CCNCCc1nc2cc(F)ccc2[nH]1`, 5.18%; in that of `CC(C(=O)NCCN1CCCCC1)n1cncn1` (centres undefined), -3.37%. As for `Cc1nccn1CCC1CCCCN1Cc1ccncc1` (centres undefined), the cytotoxicity at 10 µM is 35.2%. As for `CCCc1nc(N(C)Cc2cnc(NC)nc2)c2cnn(C)c2n1`, the figure is 3.42%.

With `Cc1ccccc1N1CC2(CCN(c3nncs3)C2)CC1=O` (centres undefined), the cytotoxicity at 10 µM was -7.74%. `CCCc1cc(C(=O)N2CCCC2c2cccnc2)[nH]n1` (centres undefined): the cytotoxicity at 10 µM is -9.81%. Regarding `Cc1cncc(C(=O)N2CC[C@@]3(C[C@H](NS(C)(=O)=O)CCO3)C2)c1`, the cytotoxicity at 10 µM is -73.6%. In the case of `CC(C)c1cc(NCC(O)c2ccccn2)n2nccc2n1` (centres undefined) it was 13%; in that of `CCCc1c(C(=O)NC2CCCC2)nnn1-c1ccc(OC)cc1`, 5.65%; in that of `CCn1cnnc1CNC(=O)NC(c1ccccc1)C1CCCC1` (centres undefined), 12%.

As to `CCc1ccsc1C(=O)N1CCCN(Cc2cnn(CC)c2)CC1`, the cytotoxicity at 10 µM worked out at 0.501%. As for `CCCN1CC2(CCN(C)CC2)CC1C(=O)NCc1cc(C)nn1C` (centres undefined), the figure is 0.318%; as for `Cc1ccsc1CN(C)C(=O)Cn1nc(-c2ccc(F)cc2)oc1=O`, 1.31%.

On to `COCCC(=O)N1CCCC(c2n[nH]cc2C)C1` (centres undefined), for which the cytotoxicity at 10 µM was -1.75%.

Consider `CS(=O)(=O)N1C[C@H]2CN(CC3CC3)C(=O)[C@H]2C1`, for which the cytotoxicity at 10 µM turned out to be 6.53%. As to `c1ccc(C2CCCN(c3cncc(-n4cccn4)n3)CC2)cc1` (centres undefined), the cytotoxicity at 10 µM came to 48%. In the case of `Cc1cc(=O)[nH]c(CCNC(=O)C(c2ccc(F)cc2)N(C)C)n1` (centres undefined) it was -9.78%; in that of `COc1cccc(-c2nc(C)c(C(=O)N[C@@H](C)C(=O)O)s2)c1`, 6.51%; in that of `NC(=O)CCN(CC(=O)NCc1ccccn1)c1ccc(F)cc1`, 7.98%. For the compound `CC(C)CNC(=O)c1cc(Br)c2c(c1)OCCO2`, the cytotoxicity at 10 µM turned out to be 6.7%. In the case of `CCn1ncnc1CN1CCC(CNC(=O)c2ccccc2C#N)C1` (centres undefined) it was 13.2%. As for `N#Cc1cccnc1N1CCC(C2CCCCCN2C(N)=O)CC1` (centres undefined), the figure is -2.51%. For the compound `CCn1cc(NC(=O)NCC(O)CN2CCc3ccccc3C2)cn1` (centres undefined), the cytotoxicity at 10 µM is -4.33%. In the case of `Fc1cnc(N2CCCC3(CN(Cc4cccs4)CCO3)C2)nc1` (centres undefined) it was 7.37%; in that of `O=c1oc(-c2ccc(F)cc2)nn1CN1CCN(CC2CC2)CC1`, 1.44%; in that of `COc1cccc(Cn2cc(N3C(=O)[C@H]4CCCC[C@H]4C3=O)cn2)c1`, -11.9%.

For `CN1CCCN(C(=O)c2cnsn2)c2cc(Cl)ccc21`, the cytotoxicity at 10 µM is -7.34%.

Turning to `Cc1nc(C)n(CC2CCCCN2CCCS(C)(=O)=O)n1` (centres undefined), the cytotoxicity at 10 µM came out at 5.02%. As for `Cc1cc(-c2cnc(N3CCSCC3)nc2-c2ccc(C)s2)on1`, the figure is -2.5%; as for `Cc1cnn(CCCNC(=O)C2CCCCN2Cc2cccnc2)c1` (centres undefined), -8.97%.

As for `CN(C)c1ccc(NC(=O)NCc2cccs2)cn1`, the cytotoxicity at 10 µM is -1.15%.

In the case of `CCN1CC(C(=O)NCCn2cccc2)CC1=O` (centres undefined), the cytotoxicity at 10 µM was -4.72%.

Turning to `COc1ccc2c(c1)OCC(CNC(=O)c1cc(C(C)C)on1)C2` (centres undefined), the cytotoxicity at 10 µM was found to be 0.0723%.

As for `O=C(c1cccc(NCc2cccc(F)c2)c1)N1CCC(O)CC1`, the cytotoxicity at 10 µM turned out to be 5.84%. As for `COCc1cccc(S(=O)(=O)N2CCSCC2)c1`, the figure is 8.19%; as for `COC(=O)CCCNC(=O)c1cc(COc2cncc(Cl)c2)on1`, 8.23%. Regarding `Cn1ncc(C(=O)N2CCN(C(=O)c3ccco3)CC2)c1Cl`, the cytotoxicity at 10 µM was 2.88%.

For the compound `Cc1cnn(C2CCCN(C(=O)c3cccc4c3OCO4)C2)c1` (centres undefined), the cytotoxicity at 10 µM was -2.23%. Take `CCCn1nc2c(cc1=O)CN(Cc1cc(C)no1)CC2`: the cytotoxicity at 10 µM is -11.6%. In the case of `Cc1ncsc1C(=O)NC1CCN(c2ncccc2C#N)CC1` it was 2.68%.

As to `CC1c2ncc(CN3CCN(C)CC3)n2CCN1Cc1ccsc1` (centres undefined), the cytotoxicity at 10 µM is 6.58%. In the case of `CC(C)n1c(=O)[nH]c2cn(-c3ccc(Br)cc3)c(=O)n21` it was 0.843%; in that of `Cc1ccc(CN2CCC(CNC(=O)Cn3cncn3)CC2)cc1`, 1.22%; in that of `c1ccc(Cn2cncn2)c(CNCC2CNc3ccnn3C2)c1` (centres undefined), -3.61%.

Regarding `Cc1cccnc1[C@H](C)Nc1nc(-c2cccnc2)nc2c1CNC2`, the cytotoxicity at 10 µM was -8.52%. Consider `Cc1cccc2[nH]c(C3CCCN(Cc4ccc(CO)o4)C3)nc12` (centres undefined), for which the cytotoxicity at 10 µM is 9.83%. As for `CN(C)CCN1CCN(Cc2cccs2)Cc2cccnc21`, the figure is -3.24%. Take `CCC(O)CN1CCN(C(=O)c2ccc3c(c2)COC3)CC1` (centres undefined): the cytotoxicity at 10 µM was -6.58%.

For the compound `Cc1ccc(CN(C)C(=O)c2cnsn2)cc1`, the cytotoxicity at 10 µM was -16.4%. As for `Cn1ccc(C(=O)N2CCCC2c2[nH]ncc2C(N)=O)n1` (centres undefined), the figure is 15.3%; as for `O=C(O)c1cc(-c2ccncc2)cc(S(=O)(=O)N2CCSCC2)c1`, 3.26%. In the case of `CC(=O)N(C)CC(=O)Nc1cnc(-n2ccnc2C)nc1` it was 3.86%; in that of `O=C(c1cccnc1N1CCOCC1)N1CCCC1Cn1cccn1` (centres undefined), -2.53%. In the case of `CC(C)Cc1cc(C(=O)N2CCCC(n3cncn3)C2)[nH]n1` (centres undefined) it was -3.9%; in that of `CC(=O)N1CCC(NC(=O)c2cc(Cl)ccc2O)CC1`, 0.0966%.

In the case of `c1cnn(CC2CN(CCc3ccncc3)CCO2)c1` (centres undefined), the cytotoxicity at 10 µM was found to be 2.74%. As for `CN(CCCN1CCCCCC1)C(=O)c1ccccc1NCC(=O)O`, the figure is -4.84%; as for `N#Cc1ncn(CCC(=O)Nc2ccccc2F)n1`, -150%. In the case of `O=C(NCC1CC1)Nc1ccc(OCC(F)(F)F)nc1`, the cytotoxicity at 10 µM was -2.4%. As for `Cc1nn2c(N3CCC(O)CC3)cc(-c3ccccc3)nc2c1C`, the figure is -6.54%; as for `CCC(=O)N1CCCC1c1ccsc1` (centres undefined), -6.05%.

As for `COc1ccc(NC(=O)CCC2CCCN(S(=O)(=O)C3CC3)C2)c(C)c1` (centres undefined), the cytotoxicity at 10 µM is -3.41%. As for `CCCC1COCCN1Cc1ccc(C(=O)O)cc1` (centres undefined), the figure is -139%; as for `Cc1noc(C)c1CNCc1nn(-c2ccccc2)c2c1CCC2`, 1.83%. For the compound `O=C(NCCC1=CCCCC1)c1[nH]nc2c1CCCC2`, the cytotoxicity at 10 µM is -80.4%. For `CCc1nnc2n1CCN(C(=O)c1ccc3c(c1)[nH]c(=O)n3C)C2`, the cytotoxicity at 10 µM is -3.22%.

On to `COCC1(C(=O)N[C@H]2CN(c3noc(C)n3)C[C@@H]2C2CC2)CCC1`, for which the cytotoxicity at 10 µM is -135%. With `Cc1nn(C)c(C)c1C1CCCN1C(=O)c1cnc2onc(C)c2c1` (centres undefined), the cytotoxicity at 10 µM is -8.48%.

`O=C(c1ccccc1)N1CCCn2c(CN3CCCCC3)nnc2C1`: the cytotoxicity at 10 µM was -65.5%. As for `Cn1cc(CC(CNC(=O)Nc2cccc(Cl)c2)C(N)=O)cn1` (centres undefined), the figure is -15.5%. In the case of `CCn1ccnc1CN(C)C1CCCN(Cc2ccccc2F)C1` (centres undefined) it was 4.77%.

For `CC(C)N(C)CC(=O)N1CCCC(c2ccc(C(=O)O)cc2)C1` (centres undefined), the cytotoxicity at 10 µM is -6.09%. As for `CC1CN(Cc2nc(Cc3ccccc3F)no2)CCN1C` (centres undefined), the figure is -7.44%. In the case of `COc1cccc(C2CN(CCc3ccncc3)CCO2)c1` (centres undefined) it was -10.1%; in that of `O=C(c1ccno1)N1CCC2(CC1)C(=O)Nc1ccccc12`, -134%.

Regarding `O=C(C1CC1)N1CCOC2(CCNCC2)C1`, the cytotoxicity at 10 µM was -112%. As for `CC(CN(C)C)Nc1nc(O)cc(Cc2ccccc2F)n1` (centres undefined), the figure is 13.2%; as for `CSc1cccc(CN(C)C(=O)c2cccc(C3CCCNC3)c2)c1` (centres undefined), -1.08%; as for `CCN1CCOC(CNCc2ccc(OCc3ccccn3)cc2)C1` (centres undefined), -7.83%. As to `COc1nc2c(cc1C(=O)N(C)Cc1noc3c1CCCC3)CCC2`, the cytotoxicity at 10 µM amounted to 0.224%. On to `O=C(COCc1ccccc1Cl)Nc1ccnn1CC1CCOC1` (centres undefined), for which the cytotoxicity at 10 µM was -1.9%. Take `COCC(=O)N1CCn2c(Cn3cncn3)cnc2C1C` (centres undefined): the cytotoxicity at 10 µM is 0.53%. As for `Cn1cccc1C(=O)N1CC[C@H]2[C@H](CO[C@H]2CNS(C)(=O)=O)C1`, the figure is -2.94%; as for `CCOc1cncc(N2CCCC2c2nnc3n2CCCCC3)n1` (centres undefined), -5.93%; as for `Cc1nc2c(c(NCc3cnc4c(c3)CCC4)n1)CNC2`, -3.57%. Consider `CCc1cc(C(=O)N2CCC(Nc3ccc(C)nn3)CC2)sc1C`, for which the cytotoxicity at 10 µM is -1.03%. As for `Cc1csc(C2(NC(=O)CCNC(=O)C(C)(C)C)CCCC2)n1`, the figure is -7.43%. In the case of `c1ccc(NC[C@@H]2CCC[C@@H]3CN(Cc4nccs4)C[C@@H]32)nc1`, the cytotoxicity at 10 µM is -108%. For the compound `CS(=O)(=O)N1C[C@@H]2CC[C@H]1CN(Cc1ccncc1)C2`, the cytotoxicity at 10 µM is -2.34%.
